Reference: PubChem BioAssay AID743338 (The Scripps Research Institute Molecular Screening Center, 2014)
Active and inactive are the calls of the source.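 How the source made its calls: active means IC50 at or below 10 µM; inactive means IC50 above 10 µM.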

Molecular target: Disintegrin and metalloproteinase domain-containing protein 10 (Homo sapiens) (UniProt O14672)
Assay: inhibition of ADAM10 substrate cleavage, late-stage follow-up, ADAM10 exosite inhibitor project, biochemical, QFRET peptide, fluorescence (AID 743338)
Details: recombinant ADAM10, QFRET peptide cleavage
Summary of the method: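 Assay system: human ADAM10; medium: HEPES 50 mM buffer, pH 7.5, with 0.01% Brij; reagent: DM2 quenched fluorogenic peptide substrate; compound dosing: 10 doses, 1:3 steps, up to 69.5 µM; schedule: 30 min preincubation at 25 °C, 3 h reaction; read-out: IC50 from four-parameter inhibition curve fit; replicates: triplicate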

Chain of Disintegrin and metalloproteinase domain-containing protein 10 (Homo sapiens) (O14672 214-748 limits assumed): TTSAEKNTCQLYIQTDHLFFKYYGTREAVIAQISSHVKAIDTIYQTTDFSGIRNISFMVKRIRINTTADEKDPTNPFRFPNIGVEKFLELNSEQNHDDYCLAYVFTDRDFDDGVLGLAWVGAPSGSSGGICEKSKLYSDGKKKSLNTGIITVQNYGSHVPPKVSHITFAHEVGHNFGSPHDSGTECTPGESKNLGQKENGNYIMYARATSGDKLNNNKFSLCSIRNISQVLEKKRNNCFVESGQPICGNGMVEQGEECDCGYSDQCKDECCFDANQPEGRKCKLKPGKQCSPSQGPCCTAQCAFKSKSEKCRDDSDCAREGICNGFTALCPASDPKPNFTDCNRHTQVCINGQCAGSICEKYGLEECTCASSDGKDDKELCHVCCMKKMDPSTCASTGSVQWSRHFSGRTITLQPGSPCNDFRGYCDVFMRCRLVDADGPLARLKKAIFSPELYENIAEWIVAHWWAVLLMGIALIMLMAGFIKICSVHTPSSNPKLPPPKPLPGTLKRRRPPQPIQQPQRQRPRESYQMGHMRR

Row | IC50 | Compound
1 | inactive | C=C(C)COc1ccc(-c2[nH]ncc2Oc2ccc(OC)cc2)c(O)c1
2 | 4.87 µM | Oc1cc2c(cc1C(c1ccc(Cl)c(Cl)c1)N1CCCC1)OCO2 (stereo not drawn)
3 | > 69.5 µM (inactive) | O=S(=O)(NCC(Nc1ccc(Cl)cc1)c1ccccc1)c1ccc(Cl)cc1 (stereo not drawn)
4 | > 69.5 µM (inactive) | COc1ccc2nc(SCC(=O)Nc3ccc(S(=O)(=O)N4CCCC4)cc3)c(C#N)cc2c1
5 | > 69.5 µM (inactive) | O=C(Nc1ccc(OCC(F)(F)C(F)(F)F)c(C(F)(F)F)c1)c1ccc(F)cc1
6 | > 69.5 µM (inactive) | Cc1ccc(S(=O)(=O)Nc2ccc(Cl)cc2)cc1NC(=O)c1cc2c(s1)CCCC2
7 | > 69.5 µM (inactive) | O=C(CN(Cc1cccs1)S(=O)(=O)c1ccc(S(=O)(=O)NC2CCCCC2)cc1)Nc1ccccc1
8 | > 69.5 µM (inactive) | O=C(O)CCC(=O)c1c[nH]c2ccccc12
9 | > 69.5 µM (inactive) | Cc1csc(-c2cnn(-c3ccccc3)c2NC(=O)c2ccc(C(F)(F)F)cc2)n1
10 | > 69.5 µM (inactive) | COc1ccc(-c2ccc(-c3noc(-c4cccc(OC)c4)n3)c(OC)n2)cc1
11 | inactive | C=C(C)COc1ccc(-c2n[nH]c(C)c2Oc2ccccc2OC)c(O)c1
12 | inactive | C=C(C)COc1ccc(-c2[nH]ncc2Oc2cccc(OC)c2)c(O)c1
13 | > 69.5 µM (inactive) | Cc1ccc(OCC(O)Cn2c3ccccc3c3ccccc32)cc1 (stereo not drawn)
14 | 6.5 µM | COc1cccc(C(=O)NNC(=O)C(=O)Nc2ccc(C)c(Cl)c2)c1
15 | > 69.5 µM (inactive) | O=S(=O)(NCC(Nc1ccc(Cl)cc1)c1ccccc1)c1ccccc1 (stereo not drawn)
16 | > 69.5 µM (inactive) | CCOc1ccc(NC(=O)CC2SC(=O)N(c3ccccc3)C2=O)cc1 (stereo not drawn)
17 | > 69.5 µM (inactive) | Cc1ccc(CC2(c3ccccc3)NC(=O)NC2=O)cc1 (stereo not drawn)
18 | > 69.5 µM (inactive) | O=C(Nc1ccc(OCC(F)(F)C(F)F)c(C(F)(F)F)c1)c1ccc(Cl)cc1
19 | > 69.5 µM (inactive) | CS(=O)(=O)N(CC(=O)Nc1ccccc1Sc1ccccc1)c1cccc(Br)c1
20 | > 69.5 µM (inactive) | CCCCN(Cc1ccccc1)S(=O)(=O)c1cc(Br)cc2c1N(C(C)=O)C(C)C2 (stereo not drawn)
21 | > 69.5 µM (inactive) | COc1ccccc1NS(=O)(=O)c1cccc(NC(=O)Nc2ccc(Cl)cc2)c1
22 | inactive | O=C1NC(=O)C(Cc2ccc(Cl)cc2)(c2ccccc2)N1 (stereo not drawn)
23 | > 69.5 µM (inactive) | O=C(Nc1ccc(OCC(F)(F)C(F)(F)F)c(C(F)(F)F)c1)c1ccc(Br)cc1
